Shown are actives, neighbours in structure and some others; about 2.4% of the full set was active somewhere.
zVAD death inh – L929 zVAD cell death inhibition; L929 zVAD necroptosis rescue, ATP luminescence, 24 h; with zVAD 60 µM; viability rescue, % at 10 µM; 220,000 compounds, 0.38% hits;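 active = activation, scaled between plate controls, above about 75%, limit read from the data; inactive = activation under that limit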;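 also: 0% = zVAD with DMSO and 100% = DMSO alone without zVAD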
Autophagy HCS – autophagy modulation, high-content screen. MEF GFP-LC3 puncta imaging; test concentration mostly 10 µM. calls only at 10 µM (by protocol). 190,000 compounds, 0.98% hits;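 active = percentage of spot-positive cells more than 3 SD above its plate mean, without a fluorescence outlier flag or 80% toxicity; inconclusive = no clear call, values can overlap the other calls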;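 also: spot-positive cell cutoff set from DMSO-treated cells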
MDM2 E3 inh – blocks human Mdm2 ubiquitin ligase activity | 210,000 compounds, 0.11% hits | cell-based MDM2 ubiquitination luciferase reporter, 2 h; 0 = plate control, 100 = twice control, blank-subtracted | signal enhancement, % at 5 µM;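 active = signal enhancement of 30% or more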;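 also: luminescence tracks abundance of the self-degrading MDM2-luciferase fusion protein; higher signal means inhibition of MDM2 E3 ligase activity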
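Assay system: mammalian cells stably expressing self-ubiquitinating, self-degrading MDM2 E3–luciferase fusion. Quantity: 2000 cells in each well. Medium: DMEM culture medium. Compound dosing: single-point 5 µM. Timing: cell settling 4 h, compound treatment 2 h, both 37 °C. Technique: luciferase luminescence. Read-out basis: percent signal gain over controls, blank-subtracted. Benchmarks: plate controls and plate blanks.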
Hck Nef HTS – blocks Nef-activated human Hck kinase | 220,000 compounds, 0.68% hits | P08631 | inhibition, % at 20 µM | Recombinant Hck-YEEI plus Nef, Z-Lyte FRET kinase assay;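 active = Hck-Nef kinase inhibition above about 50%, limit read from the data; inactive = inhibition below that limit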;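 also: 0% = DMSO with Hck plus Nef and 100% = Hck alone without Nef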
Target sequence (P08631 whole entry, looked up): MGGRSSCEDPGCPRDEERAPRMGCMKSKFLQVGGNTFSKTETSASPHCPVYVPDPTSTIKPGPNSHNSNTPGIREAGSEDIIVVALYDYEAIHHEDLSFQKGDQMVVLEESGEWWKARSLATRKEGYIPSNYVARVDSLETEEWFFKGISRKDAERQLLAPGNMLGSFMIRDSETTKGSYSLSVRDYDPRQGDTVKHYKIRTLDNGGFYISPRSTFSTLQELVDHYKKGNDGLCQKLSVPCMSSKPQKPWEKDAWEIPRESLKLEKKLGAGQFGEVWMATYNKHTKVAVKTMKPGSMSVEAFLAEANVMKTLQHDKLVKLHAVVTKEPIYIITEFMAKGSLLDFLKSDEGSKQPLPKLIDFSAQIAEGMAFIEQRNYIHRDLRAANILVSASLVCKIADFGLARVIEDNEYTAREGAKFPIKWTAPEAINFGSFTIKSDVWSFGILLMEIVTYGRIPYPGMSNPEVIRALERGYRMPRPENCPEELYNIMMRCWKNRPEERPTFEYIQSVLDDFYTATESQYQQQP
TNF necrop inh – inhibitors of TNF-alpha induced necroptosis in Jurkat FADD-/- cells; Jurkat FADD-/- TNF necroptosis rescue, ATP luminescence, 24 h; 0 = TNF only, 100 = no-TNF cells; activation (protection from cell death), % at 10 µM; 220,000 compounds, 0.068% hits;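 active = activation, meaning protection from cell death, of at least 50% relative to plate controls; inactive = activation below 50%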;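 also: necroptosis triggered by 40 ng/mL TNF-alpha added together with compound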
Dynein cargo inh – dynein cargo transport inhibition; AID 1381; 220,000 compounds, 0.47% hits; 3617.4 mouse cells, GR-EGFP nuclear translocation imaging; test concentration mostly 20 µM; stimulated with dexamethasone, 1 µM; hits give low values; z-score, hits read low;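 active = plate z-score of nuclear minus cytoplasmic receptor signal below a set negative limit, without overly bright fluorescence or cell loss, cut at about -3.5 in these data, passing the limit was not always enough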;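 also: z-score of nuclear minus cytoplasmic ring GR-EGFP intensity difference per well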
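Buffer or medium: tet-free, stripped-serum medium; reagent: dexamethasone at 1.0 µM final, 30 min; incubation: 48 h induction, 1 h compound, 30 min dex at 37 °C; measured by: formaldehyde fixation, Hoechst nuclear stain, 10x automated fluorescence imaging; read-out: nuclear-to-cytoplasmic GR-EGFP distribution per well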
Dynein confirm – dynein cargo transport inhibition, confirmation; shares compounds with Dynein cargo inh; 3617.4 GR-EGFP nuclear translocation imaging, dexamethasone-induced; calls only at 20 µM; 1,000 compounds, 69% hits;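 active = inhibition of receptor movement into the nucleus at or above a set limit in both runs, with normal cell brightness and cell count; inconclusive = limit reached in only one run, brightness and count normal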;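 also: dexamethasone at 1 µM final in well for 30 min; nuclear minus cytoplasmic GR-EGFP mean intensity difference in channel 2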
* = called active by the depositor; i = inactive; ? = inconclusive; · = no result given; + = active, no number.

SMILES | zVAD death inh | Autophagy HCS | MDM2 E3 inh | Hck Nef HTS | TNF necrop inh | Dynein cargo inh | Dynein confirm
O=C(c1nnsc1S(=O)(=O)c1ccc(Cl)cc1)N1CCOCC1 | -2 | i | -18 | 1 | -13 | -6* | +
CCOC(=O)c1nc(C)nc(Sc2n[nH]c(-c3cc(C(F)(F)F)cc(C(F)(F)F)c3)n2)c1C | 0 | · | -9 | 15 | 1 | 1 | ·
CCN1C/C(=C/c2ccc(OC)c(O)c2)C(=O)/C(=C/c2ccc(OC)c(O)c2)C1 | 57 | + | 50* | 23 | -9 | -6.3* | ?
CCOc1cc(N2CCOCC2)c(OCC)cc1NC(=O)c1ccccc1C | -1 | i | · | 8 | 0 | -1.1 | ·
CC(C)C(=O)OCc1cn(-c2ccc(Cl)c(Cl)c2)nn1 | 2 | i | -1 | 18 | 2 | 0.11 | ·
Cc1cc(C(=O)Cn2ncc(Cl)c(Cl)c2=O)c(C)n1CC(F)(F)F | 46 | i | -19 | 0 | -15 | -5.1* | +
C=C(CCC(=O)c1ccccc1)C(=O)c1ccccc1 | 4 | i | -15 | -1 | -10 | -3.8* | +
Cc1cc(C(F)(F)F)n(-c2ccc(N)cc2)n1 | 2 | i | -6 | 24 | 0 | -0.31 | ·
N#CC(C#N)=C1C=C2C=C(N3CCCCCC3)CCC2CC1 (configuration not stated) | 67 | ? | 7 | 3 | 4 | -3.7* | +
CC(C)(C)C(=O)Nc1nc(=S)ss1 | 0 | i | -13 | -2 | 0 | 0.7 | ·
CCn1c(SCC(=O)N2CCOCC2)nc2oc3c(Cl)cc(Cl)cc3c(=O)c2c1=O | 3 | i | -24 | 4 | 4 | -3.5* | +
CCS(=O)(=O)Nc1cccc(-c2nc3cccnc3s2)c1 | 2 | · | 1 | 22 | 18 | -1.2 | ·
Cc1ccnc(N/C=C(\C#N)c2nc(-c3cccc(Br)c3)cs2)c1 | 0 | + | 6 | 4 | -2 | -12 | +
N#CCCn1cc(C=C(C#N)C#N)c(-c2ccc(-c3ccccc3)cc2)n1 | 0 | i | -4 | 3 | -3 | -4.1* | ?
CC(C)(C)c1nc(C(C)(C)C)c(Br)c(=O)[nH]1 | 1 | i | 7 | 2 | 0 | 2.4 | ·
O=C(c1ccc(S(=O)(=O)Cc2cc(F)ccc2F)c([N+](=O)[O-])c1)N1CCCC1 | -2 | i | -12 | 26 | -13 | -4.6* | +
O=C(NC1CCCC1)C(c1ccc(F)cc1)N(Cc1ccc(F)cc1)C(=O)CCl (configuration not stated) | 2 | i | -6 | 0 | -7 | -4.4* | +
Cc1ccc(C)c(OC(=O)c2cncc(Br)c2)c1 | 1 | i | 3 | 7 | 0 | -0.26 | ·
Cn1nnnc1SC1CC(=O)N(c2ccccc2)C1=O (configuration not stated) | -1 | i | · | 8 | -1 | -4.6* | +
N#C/C(C(=O)c1ccccc1)=C1/SC=C(N)N1c1ccccc1 | -1 | i | -11 | -1 | -2 | -4.4 | i
O=C(CN1CCCc2ccccc21)NC(=O)NC1CCCCC1 | 6 | i | -24 | 22 | 0 | -3.6 | i
N#Cc1ccc(-c2cccnc2)nc1SCC(=O)c1ccccc1 | 4 | · | -9 | -36 | 1 | -5.3 | i
O=C(O)CCc1cc(I)c(Oc2ccc(O)c(I)c2)c(I)c1 | 0 | · | 2 | 39 | 0 | 1.8 | ·
CCCn1c(CC)nc([N+](=O)[O-])c1S(=O)(=O)c1ccccc1 | 3 | i | -9 | 1 | -23 | -5.1* | +
O=C(CCl)c1ccc2c(c1)CCN2C(=O)C1CCCCC1 | -2 | i | 22 | 33 | -11 | -5.7* | +
SMILES | zVAD death inh | Autophagy HCS | MDM2 E3 inh | Hck Nef HTS | TNF necrop inh | Dynein cargo inh | Dynein confirm
COc1ccc(NC(=O)c2cc(-c3cccnc3)nc3c(C)c(C)ccc23)c(OC)c1 | 0 | i | 7 | 27 | -16 | -0.82 | ·
Cc1ccc(S(=O)(=O)/N=C(\Sc2ccccc2)c2ccccc2)cc1 | 0 | i | -12 | 0 | -12 | -3.5* | +
O=S(=O)(c1ccc(Oc2ccc(S(=O)(=O)N(CCO)CCO)cc2)cc1)N(CCO)CCO | 1 | i | -8 | 21 | 2 | 1 | ·
O=C(NCCC1=CCCCC1)c1coc(=O)c(Br)c1 | -1 | i | 3 | 0 | -14 | -6* | ?
Cc1cnc(NC(=O)c2nn(C)cc2[N+](=O)[O-])s1 | 0 | i | -27 | -11 | -1 | -3.6* | +
COc1ccc(-n2nc(C(=O)c3cccs3)cc(-c3nc4ccccc4[nH]3)c2=N)cc1 | 0 | + | -45 | 5 | -14 | -5.9 | i
CCCC(=O)OCCNc1cc(SCc2ccco2)c2nonc2c1[N+](=O)[O-] | 3 | i | -13 | 2 | -1 | -3.9* | +
CN(c1ncc(C(F)(F)F)cc1Cl)n1cc(C(N)=O)c2ccccc2c1=O | -1 | i | -2 | -3 | 0 | 0.26 | ·
CCOC(=O)NN1C(=O)c2ccccc2NC1c1ccccc1F (configuration not stated) | 0 | i | -7 | 7 | -2 | -0.23 | ·
c1ccc2c(c1)N1CCCN=C1N2CCN1CCCCC1 | -1 | i | -14 | 23 | 1 | -0.3 | ·
COC(=O)[C@@]1(Cc2ccccc2)[C@H]2c3cc(C(=O)N4CCCC4)n(Cc4ccsc4Br)c3C[C@H]2CN1C(=O)c1ccccc1 | 0 | i | · | -2 | 1 | -1.5 | ·
CCC(C)c1ccccc1NC(=O)COC(=O)C1=COCCO1 (configuration not stated) | 3 | i | 6 | -35 | 0 | 1.8 | ·
CC(=O)/C=C1/C(=O)Nc2ccccc21 | 6 | i | -14 | 19 | -7 | -5.6* | +
CCCCSC(=S)NC1CCS(=O)(=O)C1 (configuration not stated) | -1 | i | -5 | 6 | -6 | -1 | ·
CSc1nc2c(cnn2-c2ccccc2)c(=O)n1N | 3 | i | -5 | 28 | 0 | -0.037 | ·
COc1ccc(/C=C2\CC/C(=C\c3ccc(OC)c(OC)c3)C2=O)cc1OC | 0 | i | -23 | 3 | 1 | -1.2 | ·
O=C(Nc1nc(-c2ccccn2)cs1)c1cc2ccccc2o1 | -2 | i | -14 | 14 | -4 | 1.4 | ·

Screening data deposited in PubChem BioAssay by several laboratories.
